Screening results as filed in PubChem.
SUMO1 PPI mod: SUMO1-SIM interaction modulation | P63165 | SUMO1 binding to a labelled peptide, TR-FRET, 1 h | inhibition, % at 20 µM | actives 0.33% (n = 360,000) | AID 602429; in the data active = inhibition above about 37%
LMPTP block: blocks human LMPTP phosphatase. recombinant LMPTP-A, OMFP fluorogenic substrate, fluorescence intensity. P24666. AID 651560. actives 0.22% (n = 360,000). inhibition, % at 20 µM;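 active = compounds that cut the enzyme signal by at least half of the control window in the single-dose screen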;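 also: plate controls were DMSO wells with enzyme plus substrate for no effect and substrate without enzyme for full effect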
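Test system – LMPTP-A enzyme · Amount – LMPTP-A at 0.625 nM final in the reaction · Buffer or medium – Bis-Tris pH 6.0, DTT, detergent · Reagent – OMFP 400 µM · Doses – single 20 µM dose · Schedule – reaction 50 min, room temperature, dark · Detection – fluorescence intensity of OMFP turnover product · Evaluation – percent inhibition versus substrate-only and uninhibited controls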
CSN inh: blocks human CSN-mediated cullin deneddylation; Q92905; actives 0.38% (n = 360,000); inhibition, % at 12.5 µM; Purified CSN, SCF-Nedd8-OG deneddylation, fluorescence polarization;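 active = pattern-corrected inhibition above about 35%, with an unprinted fluorescence ratio check between 0.5 and 1.5, limit read from the data, passing the limit was not always enough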;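 also: 0% = enzyme with substrate and 100% = substrate without enzyme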
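Assay system: purified human Csn5 enzyme expressed in HEK293T cells; measure: % inhibition; also added: SCFSkp2-Nedd8OG substrate at 10 nM final; technique: fluorescence polarization; times: reaction 90 min, room temperature; medium: Tris buffer pH 7.5, NaCl, DTT, Tween-20, trehalose, ovalbumin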
DNMT1 block: inhibitors of human DNMT1; P26358; DNMT1 molecular beacon, Hinp1I cleavage, fluorescence; inhibition (reported as % activation of signal), % at 10 µM; actives 0.83% (n = 360,000); AID 588458; in the data active = inhibition above about 50%
Target sequence (P26358 504-1616 limits assumed): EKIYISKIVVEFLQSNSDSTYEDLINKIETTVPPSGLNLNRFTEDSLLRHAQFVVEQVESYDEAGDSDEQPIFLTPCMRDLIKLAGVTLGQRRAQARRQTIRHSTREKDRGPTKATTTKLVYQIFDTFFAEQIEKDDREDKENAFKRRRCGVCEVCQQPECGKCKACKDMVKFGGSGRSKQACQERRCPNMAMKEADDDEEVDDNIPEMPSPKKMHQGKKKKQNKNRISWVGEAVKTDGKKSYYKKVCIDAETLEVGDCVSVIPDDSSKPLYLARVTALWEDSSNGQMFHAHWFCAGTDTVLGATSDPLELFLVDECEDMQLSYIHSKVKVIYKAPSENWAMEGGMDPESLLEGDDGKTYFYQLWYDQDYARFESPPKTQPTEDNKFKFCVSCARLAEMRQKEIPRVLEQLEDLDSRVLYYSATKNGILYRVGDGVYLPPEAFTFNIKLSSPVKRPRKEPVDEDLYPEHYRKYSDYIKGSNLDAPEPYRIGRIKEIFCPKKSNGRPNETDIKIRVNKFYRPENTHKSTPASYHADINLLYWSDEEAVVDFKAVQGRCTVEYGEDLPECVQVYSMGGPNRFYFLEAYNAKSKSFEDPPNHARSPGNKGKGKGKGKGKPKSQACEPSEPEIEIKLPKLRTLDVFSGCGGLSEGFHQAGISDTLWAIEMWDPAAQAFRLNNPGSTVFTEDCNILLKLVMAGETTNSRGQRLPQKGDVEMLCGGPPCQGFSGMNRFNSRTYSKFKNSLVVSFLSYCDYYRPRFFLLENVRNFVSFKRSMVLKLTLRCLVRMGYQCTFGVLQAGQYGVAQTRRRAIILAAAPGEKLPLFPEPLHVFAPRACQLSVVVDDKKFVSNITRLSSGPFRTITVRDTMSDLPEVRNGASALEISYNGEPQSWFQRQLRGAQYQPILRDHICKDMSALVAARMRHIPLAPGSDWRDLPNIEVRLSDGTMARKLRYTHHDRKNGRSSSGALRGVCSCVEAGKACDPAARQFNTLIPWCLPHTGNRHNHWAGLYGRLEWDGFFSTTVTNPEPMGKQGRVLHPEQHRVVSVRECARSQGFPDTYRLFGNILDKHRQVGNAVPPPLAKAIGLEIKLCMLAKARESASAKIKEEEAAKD
STEP block: blocks human striatal-enriched tyrosine phosphatase; P54829; recombinant STEP, OMFP fluorogenic substrate, fluorescence; inhibition, % at 20 µM; actives 0.25% (n = 360,000); AID 588621;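 active = inhibition at 20 µM, scaled per plate between control wells, above about 37%, limit read from the data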;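 also: 0% = DMSO with enzyme and substrate and 100% = substrate only without enzyme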
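medium = Bis-Tris buffer pH 6.0, 2.5 mM DTT, 0.005% Tween 20 | test system = STEP (striatal-enriched tyrosine phosphatase) enzyme, cell-free | measure = normalized % inhibition | compound dosing = 20 µM, 1% DMSO | also added = 25 µM OMFP | schedule = reaction 20 min, ambient temperature | measured by = fluorescence read at 480 nm ex / 540 nm em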
Scp1 inh: blocks human Scp-1 phosphatase activity. Q9GZU7. Recombinant Scp1, phosphopeptide, malachite green phosphate absorbance. inhibition, % at 20 µM. actives 0.88% (n = 340,000). AID 493091;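 active = inhibition above about 50% at 20 µM, limit read from the data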;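 also: plate controls were DMSO wells with enzyme for no effect and wells lacking enzyme for full effect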
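System: SCP-1 catalytic domain; Reagent: Phospho 17-mer peptide substrate; Doses: one concentration, 20 µM, with 1.0% DMSO; Incubation: 45 min room-temperature reaction, 5 min colour, 30 min stabiliser; Signal: Phosphate-binding colour reagent, absorbance read at 630 nm.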
* = called active by the depositor; . = not tested or not shown; ! = a repeat was not active. Compounds with a hit are over-represented: about 2% of the library has one in this group of screens.

SMILES	SUMO1 PPI mod	LMPTP block	CSN inh	DNMT1 block	STEP block	Scp1 inh
CC(=O)c1ccc(S(=O)(=O)N2CCN(CCOc3ccc(Br)cc3)CC2)cc1	-3.8	2.5	-3.4	-3.7	-1.2	2.1
O=C1c2cccc3c([N+](=O)[O-])ccc(c23)C(=O)N1O	32.0	22.2	2.9	71.3*	10.4	83.0*
C=CCN1C=C/C(=C\C=C(C#N)C#N)c2ccccc21	6.7	22.1	35.2*	-18.0	16.4	-3.1
COc1ccc(-c2cc(C#N)nc(N3CCNCC3)n2)cc1	3.3	15.9	2.7	79.4*	2.5	-3.5
Cc1cc(/C=C(\C#N)C(=O)N2CCOCC2)c(C)n1C1CCCC1	-7.5	-1.7	110.0*	0.3	-0.1	36.1
Cc1ccc(Cn2nc(C)c(C(=O)NCC(c3cccs3)N3CCOCC3)c2Cl)cc1 (stereo not drawn)	-27.1	-7.6	4.3	0.8	-0.2	-6.1
CCOC(=O)/C=c1\s/c(=C\c2ccc3cc(OC)ccc3c2)c(=O)n1CC(=O)NCc1ccc2c(c1)OCO2	1.5	3.2	59.8*	13.9	-5.6	-8.6
Cc1nc(SCC(=O)NCCN2C(=O)CSC2=O)nc(C)c1C	-3.8	-0.7	-0.2	-1.1	1.5	4.8
CCC(C)[C@H](NC(=O)C1(c2ccccc2)CCN(C(=O)OC(C)(C)C)CC1)C(=O)N[C@@H](C(=O)O)c1ccccc1 (stereo partly drawn)	2.4	-0.6	-1.4	-0.1	0.8	-1.3
CCOC(=O)C1CCN(C(=O)Nc2ccc3nc(-c4ccco4)c(-c4ccco4)nc3c2)CC1	106.1*	79.9*	48.7	112.7*	68.5*	67.3*
O=C(O)c1cccc(-c2ccc(/C=C3/SC(=Nc4ccccc4)N(Cc4cccnc4)C3=O)o2)c1	81.9*	0.7	21.5	23.1	10.7	73.3*
CCOC(=O)N1CCC(NC(=O)c2cc3c(-c4ccc(Cl)cc4)nn(C)c3s2)CC1	73.1*	0.7	-4.8	-14.3	3.2	-15.2
Cc1cnc(NC(=O)C2CCC(C(C)(C)C)CC2)s1 (stereo not drawn)	0.1	0.4	-0.5	0.3	-3.1	-3.4
O=C(Oc1ccc(/C=N/NC(=O)c2ccccn2)cc1)c1cccc(Br)c1	4.4	0.4	6.1	5.3	5.0	18.4
CN(C)S(=O)(=O)c1ccc(N2CCCC2)c(C(=O)NNC(=O)COc2cccc(F)c2)c1	5.0	-0.7	2.2	1.5	-3.2	-12.0
CCOc1ccc(Cl)cc1-c1cc(C(=O)Nc2ccc(C(C)C)cc2)[nH]n1	5.0	1.7	-1.1	-9.2	2.4	.
CCc1ccc(S(=O)(=O)Nc2cc(SCC(=O)O)c(O)c3ccccc23)cc1	44.7*	6.0	35.0	16.1	2.9	2.6
CCOc1ccc(NC(=O)c2cc(S(=O)(=O)N3CCOCC3)cn2C)cc1	-2.0	-0.1	-5.0	3.1	-2.0	2.4
COC(=O)C1=C(C)N(Cc2ccccc2)C(=NCCc2cccnc2)N[C@H]1c1ccc(Br)cc1	-10.0	2.9	-1.4	13.4	-0.9	57.1*
CCCCCCCC[n+]1cccc2c3ccccc3ccc21	-28.0	3.5	-0.6	5.9	3.8	25.8
Cc1c(Cl)cccc1NS(=O)(=O)c1ccc2c(c1)C1C=CCC1C(c1ccc(C(=O)O)cc1)N2 (stereo not drawn)	50.3*	26.2	27.5	87.1*	1.5	26.2
COC(=O)C1C(c2ccc(N(C)C)cc2)C(C(=O)OC)S(=O)(=O)CS1(=O)=O (stereo not drawn)	0.4	-2.1	2.7	0.4	-0.2	0.7
O=C1C(Nc2ccccc2)=C/C(=N/S(=O)(=O)c2cccs2)c2ccccc21	31.9	8.1	10.2	67.7*	2.4	-4.4
CC(=O)Nc1ccc(S(=O)(=O)N2CCC(C(=O)NCc3cccnc3)CC2)cc1	1.8	-1.4	-1.3	1.2	-2.8	-3.1
CCOC1=C2[C@@H](CN(S(=O)(=O)c3ccccc3C)[C@H]2c2ccc(Cl)cc2)[C@H]2C(=O)NC(=O)[C@H]2C1	2.7	0.1	-0.9	9.3	-0.4	.
SMILES	SUMO1 PPI mod	LMPTP block	CSN inh	DNMT1 block	STEP block	Scp1 inh
COc1ccccc1Nc1nn2c(=O)c3ccc(C(=O)NCc4cccnc4)cc3nc2s1	47.4*	1.9	84.1*	50.8*	3.4	.
CCn1c(=S)sc2c(=O)[nH]c(SCC(=O)Nc3cc(OC)ccc3OC)nc21	13.6	0.8	2.2	-6.8	-2.7	-4.7
Cc1ccc(S(=O)(=O)/N=C2/C=C(Sc3ncn[nH]3)C(=O)c3ccccc32)cc1	92.8*	8.3	23.1	76.6*	1.9	25.3
Cc1ccnc(NC(=O)c2ccc(OCC3CCCO3)cc2)c1 (stereo not drawn)	4.2	-1.5	-2.2	2.3	-2.3	-2.8
O=C(COc1ccccc1C(=O)N/N=C\c1ccc(O)c(O)c1)N/N=C/c1ccc(O)c(O)c1	20.9	10.8	34.5	3.9	-2.4	61.4*
COc1ccc(-c2c(C#Cc3ccsc3)c3ccccc3n2C)cc1	1.5	50.8*	1.4	32.5	0.2	46.0
CCCCCCCCN1C(=O)[C@H](CC(=O)NCCCN2CCCC2=O)C[C@@]2(C(=O)OC)CCCCC=C12	7.1	-0.3	47.9*	.	.	.
Cc1cc(C)cc(OC(C)C(=O)Nc2ccc(S(=O)(=O)Nc3cc(C)nc(C)n3)cc2)c1 (stereo not drawn)	3.6	-1.0	-1.0	-0.8	-0.1	1.0
O=C(O)C1CSC(c2ccncc2)N1 (stereo not drawn)	-4.4	-3.8	0.5	1.1	-3.3	3.6
O=C1c2cccc3c(N4CCCCC4)ccc(c23)C(=O)N1c1ccccn1	-27.0	-1.2	-4.8	1.7	-5.3	-0.1
O=[N+]([O-])c1ccc2nc(-c3ccc(Cl)cc3)[nH]c2c1	-0.2	4.4	0.5	-21.3	6.1	-6.0
C[C@@H](CN1C(=O)C(=O)NC[C@@H]1Cc1ccc(O)cc1)NC(=O)Cc1ccccc1	42.2*	3.0	-3.1	-4.3	13.6	-3.0
CS/C(=N\S(=O)(=O)c1cccs1)NC(=O)CSc1nc2ccccc2s1	37.9*!	4.0	6.0	2.5	1.2	10.4
COc1ccccc1C(=O)NC(CCSC)C(=O)OC(C)C(=O)NC1CC1 (stereo not drawn)	-2.0	-0.6	-3.2	1.9	-1.4	-0.1
Cc1cc(NCCCCCCCNc2cc(C)nc3cc([N+](=O)[O-])ccc23)c2ccc([N+](=O)[O-])cc2n1	128.5*	91.0*	105.5	40.2	17.8	31.9
Nc1cccc2c1C(=O)N(CCOc1ccccc1F)C2=O	-29.1	-1.6	-3.0	-0.5	-2.3	56.1*
O=C(O)c1cccc(Cn2c(Cl)c(/C=N/NC(=O)c3cc4ccccc4cc3O)sc2=O)c1	12.1	55.1*	14.1	22.8	4.0	34.4
Clc1ccc(N=c2ssnc2Cl)nc1	20.9	78.7*	7.2	-5.8	31.3	-10.5
